Columns and labels:
Settings in all cases: stereoisomer not certain
UniProt Q8VGC6 = molecular target: T1, UniProt Q8VGC6
T1 sequence (whole entry): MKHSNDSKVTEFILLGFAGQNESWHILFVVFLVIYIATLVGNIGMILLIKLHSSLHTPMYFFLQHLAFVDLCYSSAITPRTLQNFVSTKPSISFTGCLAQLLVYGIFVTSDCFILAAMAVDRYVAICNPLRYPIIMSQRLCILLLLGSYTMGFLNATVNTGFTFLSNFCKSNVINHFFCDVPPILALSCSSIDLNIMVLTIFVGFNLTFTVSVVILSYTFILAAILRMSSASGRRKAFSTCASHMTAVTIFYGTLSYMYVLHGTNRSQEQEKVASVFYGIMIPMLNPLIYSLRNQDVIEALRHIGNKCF
Procedure, shortened: (§1)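 Each entry records the cell line, G-protein, co-transfected protein and tags used. Methods varied with the source, often transient luciferase assays in mammalian cell lines. A receptor–molecule pair is called responsive (active) if the original authors judged its signal statistically different from baseline and non-responsive (inactive) otherwise.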

UniProt Q8VGD7 = molecular target: T2, UniProt Q8VGD7
T2 sequence (whole entry): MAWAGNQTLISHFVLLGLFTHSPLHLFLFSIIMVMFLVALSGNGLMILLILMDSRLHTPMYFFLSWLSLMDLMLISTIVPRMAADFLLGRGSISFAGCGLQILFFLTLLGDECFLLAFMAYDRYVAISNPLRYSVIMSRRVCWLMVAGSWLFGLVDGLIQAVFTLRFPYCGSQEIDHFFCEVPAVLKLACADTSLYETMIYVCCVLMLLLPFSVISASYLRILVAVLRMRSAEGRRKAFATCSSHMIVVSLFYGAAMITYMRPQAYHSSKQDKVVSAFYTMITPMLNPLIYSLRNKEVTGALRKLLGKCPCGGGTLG
Procedure, shortened: as §1

UniProt Q8VGH1 = molecular target: T3, UniProt Q8VGH1
T3 sequence (whole entry): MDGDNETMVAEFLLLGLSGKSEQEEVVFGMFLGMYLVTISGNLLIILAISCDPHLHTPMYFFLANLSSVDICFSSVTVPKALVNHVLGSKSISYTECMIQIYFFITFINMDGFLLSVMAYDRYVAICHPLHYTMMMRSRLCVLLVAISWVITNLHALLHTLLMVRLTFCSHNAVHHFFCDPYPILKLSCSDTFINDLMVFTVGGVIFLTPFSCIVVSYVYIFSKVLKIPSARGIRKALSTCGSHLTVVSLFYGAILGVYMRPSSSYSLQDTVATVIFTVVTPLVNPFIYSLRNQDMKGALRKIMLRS
Procedure, shortened: as §1

UniProt Q8VGJ1 = molecular target: T4, UniProt Q8VGJ1
T4 sequence (whole entry): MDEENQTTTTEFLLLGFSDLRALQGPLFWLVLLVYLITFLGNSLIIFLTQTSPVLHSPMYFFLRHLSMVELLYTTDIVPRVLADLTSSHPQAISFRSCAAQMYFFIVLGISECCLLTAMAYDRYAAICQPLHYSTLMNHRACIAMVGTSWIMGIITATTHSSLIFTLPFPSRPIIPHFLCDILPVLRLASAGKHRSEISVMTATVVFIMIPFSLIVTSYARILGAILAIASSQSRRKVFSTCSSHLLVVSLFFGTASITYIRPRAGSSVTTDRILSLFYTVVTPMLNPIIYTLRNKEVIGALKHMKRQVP
Procedure, shortened: as §1

UniProt Q8VGJ5 = molecular target: T5, UniProt Q8VGJ5
T5 sequence (whole entry): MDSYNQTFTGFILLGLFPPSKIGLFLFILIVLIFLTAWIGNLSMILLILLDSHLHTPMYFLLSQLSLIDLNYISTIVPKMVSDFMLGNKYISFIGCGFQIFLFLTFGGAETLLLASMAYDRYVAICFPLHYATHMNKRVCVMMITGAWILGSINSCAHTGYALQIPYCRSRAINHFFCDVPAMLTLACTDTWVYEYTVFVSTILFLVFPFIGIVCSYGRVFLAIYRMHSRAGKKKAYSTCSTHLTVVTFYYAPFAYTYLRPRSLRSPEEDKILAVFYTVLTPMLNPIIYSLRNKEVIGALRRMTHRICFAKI
Procedure, shortened: as §1

UniProt Q8VGL0 = molecular target: T6, UniProt Q8VGL0
T6 sequence (whole entry): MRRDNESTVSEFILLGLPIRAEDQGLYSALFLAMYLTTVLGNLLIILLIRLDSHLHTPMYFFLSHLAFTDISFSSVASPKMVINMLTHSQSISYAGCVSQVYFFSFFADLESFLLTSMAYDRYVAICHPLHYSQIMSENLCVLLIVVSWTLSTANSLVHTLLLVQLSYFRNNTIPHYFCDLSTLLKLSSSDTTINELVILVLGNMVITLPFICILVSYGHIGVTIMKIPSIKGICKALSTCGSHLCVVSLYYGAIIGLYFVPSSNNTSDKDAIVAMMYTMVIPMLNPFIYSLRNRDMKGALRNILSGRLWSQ
Procedure, shortened: as §1

UniProt Q8VGL7 = molecular target: T7, UniProt Q8VGL7
T7 sequence (whole entry): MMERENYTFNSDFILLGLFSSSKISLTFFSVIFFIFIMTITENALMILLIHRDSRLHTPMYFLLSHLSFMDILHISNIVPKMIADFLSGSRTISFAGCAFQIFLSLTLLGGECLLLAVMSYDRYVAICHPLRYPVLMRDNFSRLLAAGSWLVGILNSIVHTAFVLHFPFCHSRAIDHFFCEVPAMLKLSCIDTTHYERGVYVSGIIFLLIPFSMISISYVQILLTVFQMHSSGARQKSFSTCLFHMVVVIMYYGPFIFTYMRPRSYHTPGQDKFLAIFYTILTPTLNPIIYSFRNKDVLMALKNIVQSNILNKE
Procedure, shortened: as §1

UniProt Q8VGM2 = molecular target: T8, UniProt Q8VGM2
T8 sequence (whole entry): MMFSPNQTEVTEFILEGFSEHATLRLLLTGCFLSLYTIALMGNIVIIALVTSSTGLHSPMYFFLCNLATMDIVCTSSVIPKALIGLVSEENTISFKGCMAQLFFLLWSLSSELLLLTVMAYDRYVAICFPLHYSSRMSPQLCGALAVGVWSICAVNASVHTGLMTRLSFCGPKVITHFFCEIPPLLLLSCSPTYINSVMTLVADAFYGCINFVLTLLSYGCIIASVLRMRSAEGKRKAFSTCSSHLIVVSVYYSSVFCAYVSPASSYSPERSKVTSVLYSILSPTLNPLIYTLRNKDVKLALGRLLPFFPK
Procedure, shortened: as §1

UniProt Q8VGP6 = molecular target: T9, UniProt Q8VGP6
T9 sequence (whole entry): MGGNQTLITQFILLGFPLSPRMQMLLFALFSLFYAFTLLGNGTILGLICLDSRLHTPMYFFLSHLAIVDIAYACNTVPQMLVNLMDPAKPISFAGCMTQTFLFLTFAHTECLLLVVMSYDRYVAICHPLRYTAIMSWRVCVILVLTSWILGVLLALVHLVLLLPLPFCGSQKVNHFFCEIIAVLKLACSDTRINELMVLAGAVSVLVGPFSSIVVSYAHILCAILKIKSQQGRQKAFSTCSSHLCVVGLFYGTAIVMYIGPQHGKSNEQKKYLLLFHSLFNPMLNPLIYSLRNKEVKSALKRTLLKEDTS
Procedure, shortened: as §1

UniProt Q8VGQ3 = molecular target: T10, UniProt Q8VGQ3
T10 sequence (whole entry): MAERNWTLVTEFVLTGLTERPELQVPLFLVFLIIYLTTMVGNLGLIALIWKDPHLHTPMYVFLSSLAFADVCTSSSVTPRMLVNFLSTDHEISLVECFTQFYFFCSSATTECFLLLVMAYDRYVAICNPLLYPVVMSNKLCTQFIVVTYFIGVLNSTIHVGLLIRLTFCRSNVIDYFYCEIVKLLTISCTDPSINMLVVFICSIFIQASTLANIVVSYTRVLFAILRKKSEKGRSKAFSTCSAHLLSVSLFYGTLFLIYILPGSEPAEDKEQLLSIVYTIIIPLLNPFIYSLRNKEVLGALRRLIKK
Procedure, shortened: as §1

UniProt Q8VGT4 = molecular target: T11, UniProt Q8VGT4
T11 sequence (whole entry): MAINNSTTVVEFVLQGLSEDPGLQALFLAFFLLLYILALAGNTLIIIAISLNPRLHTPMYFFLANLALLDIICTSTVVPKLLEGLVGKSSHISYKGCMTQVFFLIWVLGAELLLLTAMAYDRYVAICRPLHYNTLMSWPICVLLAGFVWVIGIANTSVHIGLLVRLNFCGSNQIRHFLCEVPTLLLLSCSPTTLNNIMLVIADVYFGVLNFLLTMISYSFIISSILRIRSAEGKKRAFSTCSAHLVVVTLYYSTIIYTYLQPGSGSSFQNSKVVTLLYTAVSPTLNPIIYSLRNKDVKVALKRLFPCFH
Procedure, shortened: as §1

UniProt Q8VGV1 = molecular target: T12, UniProt Q8VGV1
T12 sequence (whole entry): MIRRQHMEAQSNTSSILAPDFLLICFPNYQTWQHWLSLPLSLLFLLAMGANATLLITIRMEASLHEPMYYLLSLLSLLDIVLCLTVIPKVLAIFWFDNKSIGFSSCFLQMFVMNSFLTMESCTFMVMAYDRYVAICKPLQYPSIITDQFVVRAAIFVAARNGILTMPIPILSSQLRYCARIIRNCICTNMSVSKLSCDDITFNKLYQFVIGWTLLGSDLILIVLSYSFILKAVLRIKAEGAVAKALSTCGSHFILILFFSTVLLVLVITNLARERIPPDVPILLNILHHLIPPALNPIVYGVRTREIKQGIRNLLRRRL
Procedure, shortened: as §1

UniProt Q8VGX5 = molecular target: T13, UniProt Q8VGX5
T13 sequence (whole entry): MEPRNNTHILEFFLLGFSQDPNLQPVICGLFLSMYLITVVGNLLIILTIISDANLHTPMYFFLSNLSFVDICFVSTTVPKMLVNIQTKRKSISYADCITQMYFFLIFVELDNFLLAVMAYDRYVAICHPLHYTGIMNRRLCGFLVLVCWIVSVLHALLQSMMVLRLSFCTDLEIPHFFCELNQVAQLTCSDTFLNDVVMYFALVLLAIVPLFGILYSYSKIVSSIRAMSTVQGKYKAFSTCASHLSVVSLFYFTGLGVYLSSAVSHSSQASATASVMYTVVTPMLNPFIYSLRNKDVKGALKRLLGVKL
Procedure, shortened: as §1

UniProt Q8VGJ3 = molecular target: T14, UniProt Q8VGJ3
T14 sequence (whole entry): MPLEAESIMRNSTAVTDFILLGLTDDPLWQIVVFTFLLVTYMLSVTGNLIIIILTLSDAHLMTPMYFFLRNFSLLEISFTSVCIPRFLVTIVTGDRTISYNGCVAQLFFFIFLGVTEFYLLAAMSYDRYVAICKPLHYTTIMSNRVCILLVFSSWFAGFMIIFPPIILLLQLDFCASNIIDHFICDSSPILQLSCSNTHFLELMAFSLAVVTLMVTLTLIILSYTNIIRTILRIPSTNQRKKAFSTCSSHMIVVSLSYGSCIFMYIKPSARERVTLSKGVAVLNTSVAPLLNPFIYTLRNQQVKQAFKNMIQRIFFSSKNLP
Procedure, shortened: as §1

UniProt Q8VGU3 = molecular target: T15, UniProt Q8VGU3
T15 sequence (whole entry): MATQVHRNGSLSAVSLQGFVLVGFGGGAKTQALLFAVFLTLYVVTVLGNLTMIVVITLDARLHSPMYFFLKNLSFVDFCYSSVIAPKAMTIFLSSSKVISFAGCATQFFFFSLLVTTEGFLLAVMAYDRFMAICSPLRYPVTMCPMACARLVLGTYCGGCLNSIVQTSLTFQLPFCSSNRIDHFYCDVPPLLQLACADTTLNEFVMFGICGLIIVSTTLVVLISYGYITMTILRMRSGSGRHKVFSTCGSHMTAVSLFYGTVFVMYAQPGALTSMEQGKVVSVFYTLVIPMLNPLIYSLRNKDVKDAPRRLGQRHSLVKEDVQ
Procedure, shortened: as §1

UniProt Q8VGV7 = molecular target: T16, UniProt Q8VGV7
T16 sequence (whole entry): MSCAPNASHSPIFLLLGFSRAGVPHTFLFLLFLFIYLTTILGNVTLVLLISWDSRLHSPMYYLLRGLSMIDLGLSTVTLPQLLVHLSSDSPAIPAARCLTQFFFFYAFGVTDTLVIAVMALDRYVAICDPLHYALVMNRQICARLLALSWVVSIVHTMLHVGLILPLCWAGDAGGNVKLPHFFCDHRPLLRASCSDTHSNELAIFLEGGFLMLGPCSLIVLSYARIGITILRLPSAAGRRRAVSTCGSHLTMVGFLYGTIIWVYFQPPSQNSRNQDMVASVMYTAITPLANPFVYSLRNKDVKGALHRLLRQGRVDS
Procedure, shortened: as §1

UniProt Q8VGX3 = molecular target: T17, UniProt Q8VGX3
T17 sequence (whole entry): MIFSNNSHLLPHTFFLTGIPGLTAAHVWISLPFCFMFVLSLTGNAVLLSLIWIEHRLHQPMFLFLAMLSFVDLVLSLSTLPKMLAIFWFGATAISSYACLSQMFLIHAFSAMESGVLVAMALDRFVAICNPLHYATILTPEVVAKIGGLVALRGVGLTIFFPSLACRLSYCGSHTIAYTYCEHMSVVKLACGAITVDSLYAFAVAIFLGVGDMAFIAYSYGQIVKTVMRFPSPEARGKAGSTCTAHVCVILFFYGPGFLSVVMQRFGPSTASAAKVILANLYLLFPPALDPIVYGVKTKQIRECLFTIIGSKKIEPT
Procedure, shortened: as §1

SMILES	odorant receptor agonist call (UniProt Q8VGC6)	odorant receptor agonist call (UniProt Q8VGD7)	odorant receptor agonist call (UniProt Q8VGH1)	odorant receptor agonist call (UniProt Q8VGJ1)	odorant receptor agonist call (UniProt Q8VGJ5)	odorant receptor agonist call (UniProt Q8VGL0)	odorant receptor agonist call (UniProt Q8VGL7)	odorant receptor agonist call (UniProt Q8VGM2)	odorant receptor agonist call (UniProt Q8VGP6)	odorant receptor agonist call (UniProt Q8VGQ3)	odorant receptor agonist call (UniProt Q8VGT4)	odorant receptor agonist call (UniProt Q8VGV1)	odorant receptor agonist call (UniProt Q8VGX5)	odorant receptor agonist call (UniProt Q8VGJ3)	odorant receptor agonist call (UniProt Q8VGU3)	odorant receptor agonist call (UniProt Q8VGV7)	odorant receptor agonist call (UniProt Q8VGX3)
CCC(C(=O)O)c1ccccc1 (configuration not stated)	inactive	inactive	inactive	inactive	inactive	inactive	inactive	inactive	inactive	inactive	inactive	inactive	inactive				
CSSSC	inactive					inactive							inactive	inactive	inactive	inactive	inactive
CCCCCC(=O)CC	active	inactive	inactive	inactive	active	inactive	inactive	inactive	inactive	inactive	inactive	inactive	inactive	inactive	inactive	inactive	inactive

— the M2OR odorant receptor database
